Compound activity deposited in PubChem by Johns Hopkins Ion Channel Center.
Kir21 block: Kir2.1 (mouse) channel inhibition. P35561. HEK293-Kir2.1, FluxOR thallium flux fluorescence; active compounds read low. 310,000 compounds, 0.85% hits. B-score at 10 µM;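 active = fluorescence ratio B-score at or below minus 3 SD of library scores, with starting-brightness B-score within 2 SD, cut at about -4.2 in these data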;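 also: channel flux triggered by added potassium and thallium sulfate stimulus; B-score of peak minus minimum fluorescence over baseline after thallium stimulus; more negative B-score means stronger Kir2.1 block with less thallium influx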
Target sequence (P35561 whole entry, looked up): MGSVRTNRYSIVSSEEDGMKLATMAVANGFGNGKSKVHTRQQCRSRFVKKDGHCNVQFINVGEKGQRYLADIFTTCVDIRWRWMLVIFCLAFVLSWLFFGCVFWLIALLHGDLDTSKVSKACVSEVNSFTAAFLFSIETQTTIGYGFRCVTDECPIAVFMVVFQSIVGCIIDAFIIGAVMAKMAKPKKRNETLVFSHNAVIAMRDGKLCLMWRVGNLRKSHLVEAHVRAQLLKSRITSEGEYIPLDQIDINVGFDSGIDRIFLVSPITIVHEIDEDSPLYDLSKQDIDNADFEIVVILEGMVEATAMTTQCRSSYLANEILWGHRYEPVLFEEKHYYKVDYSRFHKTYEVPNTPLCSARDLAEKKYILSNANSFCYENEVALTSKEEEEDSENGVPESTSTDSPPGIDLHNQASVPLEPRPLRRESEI
MrgX1 antagonist: blocks BAM8-22 activation of human MrgX1 receptor. 310,000 compounds, 1.3% hits. MRGX1-HEK293 calcium flux, Fluo-4, BAM8-22 antagonism; active compounds read low. AID 588676. Q96LB2. B-score at 10 µM;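 active = calcium-response B-score plate-corrected more than 3 library SD below zero, starting fluorescence within 5 deviations, no agonist response on first addition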;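 also: peak minus trough fluorescence over baseline after final BAM8-22 challenge near maximal dose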
MrgX1 PAM: allosterically activates human MrgX1 receptor signaling; Q96LB2; MrgX1-HEK293, Fluo-4 calcium flux, FDSS; active compounds read high; B-score at 10 µM; 310,000 compounds, 0.63% hits;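 active = plate-corrected calcium response at least 3 library SD above typical, normal starting fluorescence, not activating the receptor alone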;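 also: compound read alongside a low EC10 to EC30 dose of BAM8-22 agonist; peak minus trough fluorescence over baseline measured at the second addition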
MrgX1 agonist: agonists of human MrgX1 receptor | Q96LB2 | MrgX1-HEK293 cells, Fluo-4 calcium fluorescence, agonist mode; active compounds read high | B-score at 10 µM | 310,000 compounds, 0.44% hits | AID 588627;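 active = calcium response B-score plate-corrected fluorescence ratio at least 3 library SD, with starting fluorescence B-score inside 5 SD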
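Material: MrgX1-expressing HEK293 cells; input: 15,000 cells per well; doses: test compound given as first of three sequential additions; schedule: overnight plating before 1 h dye loading; technique: Fluo-4 NW calcium-flux fluorescence, kinetic read; evaluation: baseline-normalised fluorescence change ratio, B-scored; control set: plate-wise positive and negative controls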
RGS4 block: inhibitors of human RGS4 | AID 463165 | HEK293 M3R/RGS4 inducible, Fluo-4 calcium flux; active compounds read high; triggered by carbachol at its EC20 | 310,000 compounds, 0.45% hits | P49798 | B-score at 10 µM;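 active = B-score, a plate-corrected calcium signal, over three deviations above library mean, with baseline fluorescence within five deviations of library mean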;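 also: RGS4 expression induced by doxycycline in cells with stable M3 receptor; B-score is computed from the integrated fluorescence ratio over baseline after carbachol; higher B-score means a larger calcium signal and so more RGS4 inhibition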
Target sequence (P49798 whole entry, looked up): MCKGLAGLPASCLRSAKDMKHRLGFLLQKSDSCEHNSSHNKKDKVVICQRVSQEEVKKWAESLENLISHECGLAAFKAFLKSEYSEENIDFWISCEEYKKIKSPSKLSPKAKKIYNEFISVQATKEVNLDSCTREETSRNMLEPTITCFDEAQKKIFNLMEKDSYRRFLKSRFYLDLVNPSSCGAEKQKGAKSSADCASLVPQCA
RGS4 pot: potentiators or activators of RGS4; HEK293 M3R/inducible RGS4, carbachol calcium flux Fluo4; active compounds read low; B-score at 10 µM; 310,000 compounds, 0.92% hits;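 active = B-score of the integrated calcium signal more than 4 SD below the library mean, with starting fluorescence not abnormally high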;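 also: negative B-score means reduced calcium response which marks RGS4 activation or potentiation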
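Assay system: Inducible-RGS4 HEK293 cells carrying M3 receptor | Schedule: Compound preincubation 20 min at room temperature before agonist | Signal: Kinetic calcium fluorescence imaging with Fluo4-AM dye, 2 µM | Read-out basis: B score from integrated fluorescence ratio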
RGS4 act valid: confirmation of RGS4 activators. HEK293 M3R/RGS4 inducible, carbachol calcium flux Fluo4. inhibition, % at 10 µM. 1,100 compounds, 89% hits. shares compounds with RGS4 pot;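 active = inhibition above 3 SD of the buffer control wells, cut at about 41% in these data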;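 also: signal is the integrated peak-minus-minimum Fluo4 fluorescence over baseline ratio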
RGS4 act ctr: RGS4 activator counter-screen hit in non-induced cells | shares compounds with RGS4 pot | HEK293 M3R non-induced RGS4, Fluo4 calcium flux; after carbachol challenge at its EC90 | inhibition, % at 10 µM | 1,100 compounds, 82% hits | AID 602283;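 active = inhibition exceeding 3 SD of buffer-only control wells, cut at about 26% in these data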;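 also: percent drop in integrated peak-minus-baseline over baseline Fluo4 ratio after carbachol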
Numbers stand for hits. An excerpt weighted towards active compounds, which were near 4.1% of everything screened.

How did CCOC(=O)c1c(/N=C/C2C(=O)NC(=S)NC2=O)sc(C)c1C do in these assays?
Kir21 block: inactive; MrgX1 antagonist: inactive; MrgX1 PAM: inactive; MrgX1 agonist: inactive; RGS4 block: inactive; RGS4 pot: inactive

What do the screens show for `CC(Cc1ccccc1Sc1ccccc1O)N(C)C` (stereo not given)?
Kir21 block: inactive; MrgX1 antagonist: inactive; MrgX1 PAM: inactive; MrgX1 agonist: inactive; RGS4 block: inactive; RGS4 pot: -8.6; RGS4 act valid: 93; RGS4 act ctr: 91

How did CCCN1CCC[C@H](c2cccc(O)c2)C1 do in these assays?
MrgX1 antagonist: inactive; MrgX1 PAM: inactive; MrgX1 agonist: inactive

Results for O=C(Nc1ccccc1Cl)OC1CN2CCC1CC2 (stereo not given) ?
Kir21 block: inactive; MrgX1 antagonist: inactive; MrgX1 PAM: inactive; MrgX1 agonist: inactive; RGS4 block: inactive; RGS4 pot: -8.5; RGS4 act valid: 88; RGS4 act ctr: 62

How did CN(CC1COc2ccccc2O1)c1nc(-c2cccnc2)nc2ccccc12 (stereo not given) do in these assays?
Kir21 block: inactive; MrgX1 antagonist: inactive; MrgX1 PAM: inactive; MrgX1 agonist: inactive; RGS4 block: inactive; RGS4 pot: -10; RGS4 act valid: 90; RGS4 act ctr: 93

What do the screens show for `O=C(c1cccc(Cl)c1)C1CCCN(Cc2cccc3cnccc23)C1` (stereo not given)?
Kir21 block: inactive; MrgX1 antagonist: inactive; MrgX1 PAM: inactive; MrgX1 agonist: inactive; RGS4 block: inactive; RGS4 pot: -7.6; RGS4 act valid: 52; RGS4 act ctr: 84

What do the screens show for `Cc1cc(Cl)ccc1C(=O)C1CCCN(C2CCSCC2)C1` (stereo not given)?
Kir21 block: inactive; MrgX1 antagonist: inactive; MrgX1 PAM: inactive; MrgX1 agonist: inactive; RGS4 block: inactive; RGS4 pot: -10; RGS4 act valid: 90; RGS4 act ctr: 69

What do the screens show for `O=C(Nc1ccc(Cl)cc1)OC1CN2CCC1CC2` (stereo not given)?
Kir21 block: inactive; MrgX1 antagonist: inactive; MrgX1 PAM: inactive; MrgX1 agonist: inactive; RGS4 block: inactive; RGS4 pot: inactive

How did O=C(c1ccc(Cl)cc1)C1CCCN(Cc2ccc3c(c2)OCCO3)C1 (stereo not given) do in these assays?
Kir21 block: inactive; MrgX1 antagonist: inactive; MrgX1 PAM: inactive; MrgX1 agonist: inactive; RGS4 block: inactive; RGS4 pot: -8.7; RGS4 act valid: 91; RGS4 act ctr: 41

Results for O=c1cc(C(F)(F)F)c2cc3c4c(c2o1)CCCN4CCC3 ?
Kir21 block: inactive; MrgX1 antagonist: inactive; MrgX1 PAM: inactive; MrgX1 agonist: inactive; RGS4 block: inactive; RGS4 pot: -9.1; RGS4 act valid: 98; RGS4 act ctr: 94

What do the screens show for `COc1ccc(-n2c(O)c(C=NCCN3CCN(C(C)=O)CC3)c(=O)[nH]c2=S)cc1`?
Kir21 block: inactive; MrgX1 antagonist: inactive; MrgX1 PAM: inactive; MrgX1 agonist: inactive; RGS4 block: inactive; RGS4 pot: inactive

Results for Clc1ccc(OCC#CCN2CCCC2)cc1 ?
Kir21 block: inactive; MrgX1 antagonist: inactive; MrgX1 PAM: inactive; MrgX1 agonist: inactive; RGS4 block: inactive; RGS4 pot: -9.6; RGS4 act valid: 54; RGS4 act ctr: inactive

What do the screens show for `COc1ccc(Cl)cc1C(=O)C1CCCN(CCO)C1` (stereo not given)?
Kir21 block: inactive; MrgX1 antagonist: inactive; MrgX1 PAM: inactive; MrgX1 agonist: inactive; RGS4 block: inactive; RGS4 pot: inactive

What do the screens show for `O=C(c1cccc(Cl)c1)C1CCCN(Cc2ccon2)C1` (stereo not given)?
Kir21 block: inactive; MrgX1 antagonist: inactive; MrgX1 PAM: inactive; MrgX1 agonist: inactive; RGS4 block: inactive; RGS4 pot: inactive

Results for O=C(c1ccc2c(c1)OCO2)C1CCCN(Cc2ccc(F)c(F)c2)C1 (stereo not given) ?
Kir21 block: inactive; MrgX1 antagonist: inactive; MrgX1 PAM: inactive; MrgX1 agonist: inactive; RGS4 block: inactive; RGS4 pot: inactive

How did N=c1sccn1Cc1ccccc1F do in these assays?
Kir21 block: inactive; MrgX1 antagonist: inactive; MrgX1 PAM: inactive; MrgX1 agonist: inactive; RGS4 block: inactive; RGS4 pot: inactive

What do the screens show for `CN1CCN(CCC(C#N)(c2ccccc2)c2ccccc2)CC1`?
Kir21 block: inactive; MrgX1 antagonist: inactive; MrgX1 PAM: inactive; MrgX1 agonist: inactive; RGS4 block: inactive; RGS4 pot: -7.7; RGS4 act valid: 94; RGS4 act ctr: 92

Results for CN(C)C(=S)SSC(=S)N(C)C ?
Kir21 block: inactive; MrgX1 antagonist: inactive; MrgX1 PAM: inactive; MrgX1 agonist: inactive; RGS4 block: inactive; RGS4 pot: inactive

How did COc1cc(CC2C(=O)N(C)C(=O)N(C)C2=O)ccc1OCc1ccccc1 do in these assays?
Kir21 block: inactive; MrgX1 antagonist: inactive; MrgX1 PAM: inactive; MrgX1 agonist: inactive; RGS4 block: inactive; RGS4 pot: inactive

How did Cc1cc(-c2ccccc2)cc(C)[n+]1Cc1ccccc1 do in these assays?
Kir21 block: inactive; MrgX1 antagonist: inactive; MrgX1 PAM: inactive; MrgX1 agonist: inactive; RGS4 block: inactive; RGS4 pot: inactive

How did OC(C#CCN1CCOCC1)(c1ccccc1)C1CCCC1 (stereo not given) do in these assays?
Kir21 block: inactive; MrgX1 antagonist: inactive; MrgX1 PAM: inactive; MrgX1 agonist: inactive; RGS4 block: inactive; RGS4 pot: -8.9; RGS4 act valid: 56; RGS4 act ctr: 84

How did O=C(c1ccc(C(F)(F)F)cc1)C1CCCN(C2CCSCC2)C1 (stereo not given) do in these assays?
Kir21 block: inactive; MrgX1 antagonist: inactive; MrgX1 PAM: inactive; MrgX1 agonist: inactive; RGS4 block: inactive; RGS4 pot: -12; RGS4 act valid: 90; RGS4 act ctr: 48

What do the screens show for `COc1cc(C)c(-c2nc(CN3C[C@@H]4C[C@@H](C3)c3cccc(=O)n3C4)c(C)o2)cc1C`?
Kir21 block: inactive; MrgX1 antagonist: inactive; MrgX1 PAM: inactive; MrgX1 agonist: inactive; RGS4 block: inactive; RGS4 pot: inactive
